Peptide text beside a SMILES is read from it.
Assays:
[1] = Intrinsic clearance in human liver microsomes at 25 uM; type: ADME; details: read-out: CLH
[2] = Half life in rat plasma at 25 uM; type: ADME, cell-free
[3] = Half life in human plasma at 25 uM; type: ADME, cell-free
[4] = Drug uptake in CHOK1 cells at 25 uM; type: ADME, cell-based, Cricetulus griseus; details: chinese hamster, cho-k1, 25 µM
[5] = target: T1, Solute carrier family 15 member 1 (Homo sapiens, UniProt P46059); test: Drug uptake in CHO-PepT1 cells expressing PepT1 (unknown origin) assessed as transporter mediated uptake at 25 uM; type: ADME, cell-based, Cricetulus griseus; details: chinese hamster, cho-pept1, 25 µM
T1 sequence (P46059 whole entry): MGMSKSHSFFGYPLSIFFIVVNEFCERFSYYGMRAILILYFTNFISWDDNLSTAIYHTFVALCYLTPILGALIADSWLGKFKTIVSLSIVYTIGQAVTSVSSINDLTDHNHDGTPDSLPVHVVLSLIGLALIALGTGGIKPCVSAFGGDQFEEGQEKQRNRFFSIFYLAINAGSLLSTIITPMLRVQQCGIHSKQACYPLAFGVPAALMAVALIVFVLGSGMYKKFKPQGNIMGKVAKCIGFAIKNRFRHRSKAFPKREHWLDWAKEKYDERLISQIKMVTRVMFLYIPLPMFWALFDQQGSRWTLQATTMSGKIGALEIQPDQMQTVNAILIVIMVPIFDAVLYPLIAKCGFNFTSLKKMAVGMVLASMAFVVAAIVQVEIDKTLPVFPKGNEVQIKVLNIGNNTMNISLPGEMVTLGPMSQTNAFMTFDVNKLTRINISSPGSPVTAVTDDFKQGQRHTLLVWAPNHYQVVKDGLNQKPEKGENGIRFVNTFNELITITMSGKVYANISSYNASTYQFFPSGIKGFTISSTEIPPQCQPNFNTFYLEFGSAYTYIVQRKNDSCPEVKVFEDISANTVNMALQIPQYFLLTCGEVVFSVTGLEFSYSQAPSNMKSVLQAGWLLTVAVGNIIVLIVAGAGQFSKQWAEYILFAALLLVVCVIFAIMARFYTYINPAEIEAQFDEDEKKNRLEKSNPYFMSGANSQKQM

[6] = Drug recovery in rat brain at 10 uM; type: ADME, tissue-based; details: read-out: Drug recovery
[7] = Efflux ratio of apparent permeability from basolateral to apical side to apical to basolateral side of human Caco2 cells; type: ADME, cell-based; details: Caco-2
Summary of the method: (§1)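 Caco-2 monolayers; apparent permeability coefficients (Papp) calculated from transport rates in the apical-to-basolateral and basolateral-to-apical directions. Efflux ratio is Papp(b–a)/Papp(a–b). Values are given as mean ± SD.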

Plasma [8] = test: Drug recovery in human plasma at 10 uM; type: ADME, cell-free
Summary of the method: (§2)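 Human plasma protein binding was measured by equilibrium dialysis. The read-outs were fraction unbound and mass recovery.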

[9] = Fraction unbound in rat plasma at 10 uM; type: ADME, cell-free
Cytochrome P450 1A2 = target: T2, Cytochrome P450 1A2 (Homo sapiens, UniProt P05177); test: Inhibition of CYP1A2 (unknown origin); type: ADME
T2 sequence (P05177 whole entry): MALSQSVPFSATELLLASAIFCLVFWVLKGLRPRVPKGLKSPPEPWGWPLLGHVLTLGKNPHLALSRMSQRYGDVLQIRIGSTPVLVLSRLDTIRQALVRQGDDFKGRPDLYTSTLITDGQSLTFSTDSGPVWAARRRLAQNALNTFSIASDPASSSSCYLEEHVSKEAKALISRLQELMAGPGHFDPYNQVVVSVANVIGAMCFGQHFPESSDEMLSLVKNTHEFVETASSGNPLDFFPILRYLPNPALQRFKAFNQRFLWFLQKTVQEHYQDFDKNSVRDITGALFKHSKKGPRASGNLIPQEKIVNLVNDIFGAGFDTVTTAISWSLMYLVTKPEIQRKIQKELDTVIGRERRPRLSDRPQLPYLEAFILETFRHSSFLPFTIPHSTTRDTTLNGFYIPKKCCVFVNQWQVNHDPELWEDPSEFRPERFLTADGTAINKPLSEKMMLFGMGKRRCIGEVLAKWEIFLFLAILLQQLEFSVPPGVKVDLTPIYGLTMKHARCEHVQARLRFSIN

Cytochrome P450 3A4 = Cytochrome P450 3A4 (Homo sapiens, UniProt P08684); test: Inhibition of CYP3A4 (unknown origin); type: ADME
Chain of Cytochrome P450 3A4 (P08684 whole entry): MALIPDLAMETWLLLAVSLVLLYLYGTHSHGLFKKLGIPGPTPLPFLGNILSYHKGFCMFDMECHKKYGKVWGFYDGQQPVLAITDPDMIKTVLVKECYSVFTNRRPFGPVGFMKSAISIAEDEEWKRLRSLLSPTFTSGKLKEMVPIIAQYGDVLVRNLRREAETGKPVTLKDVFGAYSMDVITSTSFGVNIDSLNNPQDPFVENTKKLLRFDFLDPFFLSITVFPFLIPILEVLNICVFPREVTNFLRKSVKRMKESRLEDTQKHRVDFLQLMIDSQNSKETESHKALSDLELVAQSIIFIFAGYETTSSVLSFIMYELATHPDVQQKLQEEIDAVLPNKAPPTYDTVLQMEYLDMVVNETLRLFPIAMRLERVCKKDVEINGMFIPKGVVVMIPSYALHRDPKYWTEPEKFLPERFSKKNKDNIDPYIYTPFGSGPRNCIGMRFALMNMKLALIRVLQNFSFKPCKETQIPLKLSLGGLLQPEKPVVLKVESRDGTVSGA

Hepatocyte = test: Intrinsic clearance in rat hepatocytes; type: ADME, cell-based
Plasma [10] = test: Drug recovery in rat plasma at 10 uM; type: ADME, cell-free
[11] = Apparent permeability from apical to basolateral side in human Caco2 cells; type: ADME, cell-based; details: Caco-2; summary of the method: as §1
[12] = Intrinsic clearance in human microsomes; type: ADME, Microsome
[13] = Intrinsic clearance in rat microsomes; type: ADME, Microsome
Brain = test: Unbound brain volume of distribution in rat at 10 uM; type: ADME, tissue-based; details: in vivo
Cytochrome P450 2D6 = Cytochrome P450 2D6 (Homo sapiens, UniProt P10635); test: Inhibition of CYP2D6 (unknown origin); type: ADME
Chain of Cytochrome P450 2D6 (P10635 whole entry): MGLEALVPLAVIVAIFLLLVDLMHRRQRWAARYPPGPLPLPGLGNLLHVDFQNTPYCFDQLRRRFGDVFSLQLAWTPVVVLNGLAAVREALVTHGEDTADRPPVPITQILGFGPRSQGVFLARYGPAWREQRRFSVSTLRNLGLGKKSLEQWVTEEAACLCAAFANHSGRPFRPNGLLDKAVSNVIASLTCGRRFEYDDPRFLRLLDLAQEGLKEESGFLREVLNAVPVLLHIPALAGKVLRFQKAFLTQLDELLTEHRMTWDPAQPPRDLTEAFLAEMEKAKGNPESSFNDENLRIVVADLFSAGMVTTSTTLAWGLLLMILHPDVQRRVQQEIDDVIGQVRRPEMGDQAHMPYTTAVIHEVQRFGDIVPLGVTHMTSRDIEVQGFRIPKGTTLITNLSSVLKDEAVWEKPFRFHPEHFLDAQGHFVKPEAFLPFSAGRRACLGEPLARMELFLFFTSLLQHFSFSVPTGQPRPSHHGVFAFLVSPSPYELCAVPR

[14] = Fraction unbound in rat brain at 10 uM; type: ADME, tissue-based
Cytochrome P450 2C9 = Cytochrome P450 2C9 (Homo sapiens, UniProt P11712); test: Inhibition of CYP2C9 (unknown origin); type: ADME
Chain of Cytochrome P450 2C9 (P11712 whole entry): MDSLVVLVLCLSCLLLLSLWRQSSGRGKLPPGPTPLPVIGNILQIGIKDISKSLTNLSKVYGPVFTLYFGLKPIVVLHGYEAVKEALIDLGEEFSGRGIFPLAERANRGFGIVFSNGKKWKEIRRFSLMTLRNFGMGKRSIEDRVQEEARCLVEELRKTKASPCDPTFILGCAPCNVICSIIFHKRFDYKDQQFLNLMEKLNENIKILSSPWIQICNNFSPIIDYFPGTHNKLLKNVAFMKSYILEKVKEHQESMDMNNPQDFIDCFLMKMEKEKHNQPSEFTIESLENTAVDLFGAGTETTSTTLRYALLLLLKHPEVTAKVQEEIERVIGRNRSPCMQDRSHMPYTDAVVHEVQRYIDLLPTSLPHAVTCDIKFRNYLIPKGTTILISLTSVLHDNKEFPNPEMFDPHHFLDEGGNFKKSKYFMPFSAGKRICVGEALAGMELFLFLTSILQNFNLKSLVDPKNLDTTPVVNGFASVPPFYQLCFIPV

[15] = Fraction unbound in human plasma at 10 uM; type: ADME, cell-free; summary of the method: as §2
in vitro [16] = details: human, Caco-2
in vitro [17] = details: human, Caco-2; remark: listed apart in the source
PepT1 = test: in vitro; details: chinese hamster, CHO-PepT1 cells and CHO-K1 cells
in vitro [18] = details: human, Caco-2; remark: listed apart in the source
[19] = Drug uptake in CHOK1 cells at 100 uM; type: ADME, cell-based, Cricetulus griseus; details: chinese hamster, cho-k1, 100 µM
Summary of the method: (§3)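 Uptake was measured in CHO-PepT1 cells, which are stably transfected with PepT1, and in CHO-K1 cells as the control. It is expressed as pmol/mg protein/min. […] A PepT1/K1 uptake ratio above 1 was taken to indicate a PepT1 substrate. Values are mean ± SD.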

[20] = Apparent permeability from apical to basolateral side in human Caco2 cells at 100 uM; type: ADME, cell-based; details: Caco-2
Summary of the method: as §1, with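 “Papp(b–a)/Papp(a–b). The test concentration was 100 μM, or 25 μM for poorly soluble compounds after further dilution.” for “Papp(b–a)/Papp(a–b).”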

[21] = Half life in rat plasma at 100 uM; type: ADME, cell-free
[22] = target: T1, Solute carrier family 15 member 1; test: Drug uptake in CHO-PepT1 cells expressing PepT1 (unknown origin) assessed as transporter mediated uptake at 100 uM; type: ADME, cell-based, Cricetulus griseus; details: chinese hamster, cho-pept1, 100 µM; summary of the method: as §3
[23] = Half life in human plasma at 100 uM; type: ADME, cell-free
[24] = Apparent permeability from basolateral to apical side in human Caco2 cells at 100 uM; type: ADME, cell-based; details: Caco-2
Summary of the method: as §1, with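 “Papp(b–a)/Papp(a–b). The test concentration was 100 μM, or 25 μM for poorly soluble compounds after further dilution.” for “Papp(b–a)/Papp(a–b).”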

[25] = Intrinsic clearance in human liver microsomes at 100 uM; type: ADME; details: read-out: CLH

microsomal CLint at 25 µM [1] [µL/min/mg] | half-life at 25 µM [2] [h] | half-life at 25 µM [3] [h] | Drug uptake [4] [pmol/min/mg] | Drug uptake [5] [pmol/min/mg] | Drug recovery (Plasma [8]) [%] | Drug recovery (Plasma [10]) [%] | Papp A→B at 25 µM (in vitro [16]) [×10⁻⁶ cm/s] | Papp B→A at 25 µM (in vitro [17]) [×10⁻⁶ cm/s] | SMILES | also measured
287 | 8.7 | 11.2 | 1128 | 1082 | – | – | – | – | O=C(N[C@@H](Cc1ccccc1)c1nnc(-c2ccccc2)o1)OCc1ccccc1 | –
– | – | – | – | – | > 65 | > 70 | – | – | NC(=O)[C@H](Cc1ccccc1)NC(=O)OCc1ccccc1 | recovery at 10 µM [6]: > 95%; efflux ratio [7]: 1; fraction unbound at 10 µM [9]: 0.18; INH (Cytochrome P450 1A2): > 20 µM; INH (Cytochrome P450 3A4): > 20 µM; CLH (Hepatocyte): 39.4 µL/min/mg; Papp A→B [11]: 31 ×10⁻⁶ cm/s; microsomal CLint [12]: 22.6 µL/min/mg; microsomal CLint [13]: 21.2 µL/min/mg; Vdu (Brain): 6 mL/g; INH (Cytochrome P450 2D6): > 20 µM; fraction unbound at 10 µM [14]: 0.17; INH (Cytochrome P450 2C9): > 20 µM; fraction unbound at 10 µM [15]: 0.19
– | – | – | – | – | > 95 | > 95 | – | – | NC(=O)[C@@H]1[C@H](c2ccccc2)CCN1C(=O)[C@@H](N)Cc1ccccc1 | recovery at 10 µM [6]: > 95%; Vdu (Brain): 3.4 mL/g
23 | 0.06 | 7.9 | 4 | 5 | – | – | 60 | 45 | O=C(N[C@@H](Cc1ccccc1)C(=O)NO)OCc1ccccc1 | –
65 | 0.31 | 9.9 | 156 | 127 | – | – | 11 | 14 | O=C(N[C@@H](Cc1ccccc1)C(=O)NNC(=O)c1ccccc1)OCc1ccccc1 | uptake ratio at 25 µM (PepT1): 0.8; efflux ratio at 25 µM (in vitro [18]): 1.3
11 | 8.7 | 6.6 | 4 | 4 | – | – | 52 | 62 | N#CNC(=O)[C@H](Cc1ccccc1)NC(=O)OCc1ccccc1 | uptake ratio at 25 µM (PepT1): 1; efflux ratio at 25 µM (in vitro [18]): 1.2
– | – | – | – | – | 22 | 1 | – | – | NC(=O)[C@H](Cc1ccccc1)NC(=O)[C@@H](N)Cc1ccccc1 (H-Phe-Phe-NH2) | microsomal CLint [12]: 97.3 µL/min/mg; microsomal CLint [13]: 103 µL/min/mg
– | – | – | – | – | – | – | – | – | CS(=O)(=O)NC(=O)[C@H](Cc1ccccc1)NC(=O)OCc1ccccc1 | Drug uptake [19]: 77 pmol/min/mg; Papp A→B at 100 µM [20]: 6 ×10⁻⁶ cm/s; half-life at 100 µM [21]: 6.9 h; Drug uptake [22]: 90 pmol/min/mg; half-life at 100 µM [23]: 26.7 h; Papp B→A at 100 µM [24]: 3 ×10⁻⁶ cm/s; microsomal CLint at 100 µM [25]: 17 µL/min/mg
